Test results: PMC3166240 (Cancer research, 2010)

How the values were obtained:
α4β1 integrin [1] = target: T1, α4β1 integrin (Homo sapiens, UniProt P05556+P13612); experiment: cell adhesion competitive inhibition assay; type: cell-based
Method in brief: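 Wells were coated with neutravidin, then loaded with biotinylated CS-1 to immobilize the ligand, and blocked with BSA. Molt-4 cells (human T-cell leukemia, α4β1-bearing) were incubated in the wells with test compound. Wells were washed, formalin-fixed and crystal violet-stained, and absorbance was read at 570 nm. Percent inhibition came from concentration-dependent curves.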

[2] = tested on: Raji cells (human B-cell lymphoma) xenograft tumors; experiment: animal biodistribution study for 7 in Raji xenograft mice; type: in vivo, BALB/c nu/nu mice; conditions: i.v.
Method in brief: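 Eleven female BALB/c nu/nu mice, 5–6 weeks old, were xenografted s.c. in the abdomen with 5 × 10⁶ Raji cells. Tumors were measured after three weeks. The ¹²⁵I-labeled test compound (4–6 μCi; 5 μg, 6 nmol) in normal saline was given i.v. via the tail vein. Mice were killed at 4, 24 and 48 h. Tissues were weighed and γ-counted (%ID/g). Mice were grouped afterwards by slow or fast blood clearance.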

α4β1 integrin [3] = target: T1, α4β1 integrin; experiment: in vitro binding studies of radioiodinated 8; conditions: 125I-labelled

T1 sequence (P13612 34-1032): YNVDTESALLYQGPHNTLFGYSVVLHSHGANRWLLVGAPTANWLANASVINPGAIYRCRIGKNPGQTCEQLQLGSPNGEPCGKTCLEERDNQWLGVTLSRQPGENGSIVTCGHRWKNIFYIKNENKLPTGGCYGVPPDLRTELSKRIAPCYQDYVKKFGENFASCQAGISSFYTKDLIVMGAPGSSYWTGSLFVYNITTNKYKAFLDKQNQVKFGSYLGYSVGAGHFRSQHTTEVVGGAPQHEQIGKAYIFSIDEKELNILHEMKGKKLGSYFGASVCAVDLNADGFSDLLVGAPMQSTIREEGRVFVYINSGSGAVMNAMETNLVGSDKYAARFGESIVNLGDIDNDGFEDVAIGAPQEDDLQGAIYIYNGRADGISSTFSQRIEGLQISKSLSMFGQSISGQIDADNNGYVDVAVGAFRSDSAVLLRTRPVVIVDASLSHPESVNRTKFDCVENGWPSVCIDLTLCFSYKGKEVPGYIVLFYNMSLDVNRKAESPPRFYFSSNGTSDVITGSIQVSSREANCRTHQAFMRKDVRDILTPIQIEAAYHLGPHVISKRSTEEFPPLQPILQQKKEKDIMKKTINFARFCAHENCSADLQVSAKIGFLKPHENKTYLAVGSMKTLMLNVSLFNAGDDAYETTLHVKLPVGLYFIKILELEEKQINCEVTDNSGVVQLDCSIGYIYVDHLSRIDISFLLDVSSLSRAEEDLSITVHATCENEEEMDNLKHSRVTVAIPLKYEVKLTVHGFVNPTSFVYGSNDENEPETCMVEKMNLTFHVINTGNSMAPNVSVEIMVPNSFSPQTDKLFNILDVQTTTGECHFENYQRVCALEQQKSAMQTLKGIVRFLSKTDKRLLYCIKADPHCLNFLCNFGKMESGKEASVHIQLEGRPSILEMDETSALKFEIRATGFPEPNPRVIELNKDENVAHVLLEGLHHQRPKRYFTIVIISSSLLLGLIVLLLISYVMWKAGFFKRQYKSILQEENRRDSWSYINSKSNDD
T1 sequence (P05556 21-798): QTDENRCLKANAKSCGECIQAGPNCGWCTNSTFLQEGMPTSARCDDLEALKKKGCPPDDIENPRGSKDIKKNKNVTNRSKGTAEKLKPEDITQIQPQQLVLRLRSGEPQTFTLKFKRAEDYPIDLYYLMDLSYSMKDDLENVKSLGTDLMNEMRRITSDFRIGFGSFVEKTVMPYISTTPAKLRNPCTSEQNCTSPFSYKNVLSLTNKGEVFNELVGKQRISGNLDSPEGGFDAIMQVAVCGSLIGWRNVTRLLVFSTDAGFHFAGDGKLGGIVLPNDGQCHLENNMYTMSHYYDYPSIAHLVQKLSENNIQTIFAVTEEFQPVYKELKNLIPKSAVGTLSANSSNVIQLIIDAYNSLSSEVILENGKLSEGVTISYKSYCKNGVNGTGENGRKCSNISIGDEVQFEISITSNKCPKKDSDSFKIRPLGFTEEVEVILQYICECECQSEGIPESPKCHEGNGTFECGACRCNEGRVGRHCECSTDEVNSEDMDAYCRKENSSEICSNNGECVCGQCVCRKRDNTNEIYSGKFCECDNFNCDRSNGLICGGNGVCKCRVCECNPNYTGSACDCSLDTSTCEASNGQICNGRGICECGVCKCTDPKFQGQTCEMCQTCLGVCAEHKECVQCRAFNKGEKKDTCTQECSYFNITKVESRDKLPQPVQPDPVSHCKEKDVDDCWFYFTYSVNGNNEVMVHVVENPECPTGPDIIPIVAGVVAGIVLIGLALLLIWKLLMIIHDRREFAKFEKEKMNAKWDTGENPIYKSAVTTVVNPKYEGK

## NC(=O)C1(NC(=O)[C@H](CCCC(=O)O)NC(=O)[C@H](CCCCNC(=O)/C=C/c2cccnc2)NC(=O)c2ccc(Nc3nc4cc(Br)ccc4[nH]3)cc2)CCCCC1 [compound 5, (S)-5-[(S)-2-{4-(5-Bromo-1H-benzo[d]imidazol-2-ylamino}benzamido]-6-[(E)-3-(pyridin-3-yl)-acrylamido}hexanamido]-6-(1-carbamoylcyclohexylamino)-6-oxo-hexanoic Acid]
α4β1 integrin [1]; compared with previous leads
  fold less potent than previous leads: 2 fold

## (S)-6-(1-Carbamoylcyclohexylamino)-5-[(S)-2-{4-(5-iodo-1H-benzo[d]imidazol-2-ylamino)benz-amido]-6-[(E)-3-(pyridin-3-yl)acrylamido}hexanamido]-6-oxohexanoic Acid [compound 6]
α4β1 integrin [1]; compared with 3, 4, 5
  fold less potent than the fluoro (3), chloro (4), and bromo (5) analogues: approximately 10 fold
α4β1 integrin [1]; compared with 15a, 15b
  fold more potent than the unsubstituted (15a) and methyl analogues (15b): 100 fold

## NC(=O)C1(NC(=O)[C@H](CCC(=O)O)NC(=O)[C@H](CCCCNC(=O)/C=C/c2cccnc2)NC(=O)c2ccc(Nc3nc4cc([125I])ccc4[nH]3)cc2)CCCCC1 [compound 7, [^125I]-(S)-6-(1-Carbamoylcyclohexylamino)-5-[(S)-2-{4-(5-iodo-1H-benzo[d]imidazol-2-ylamino)-benzamido]-6-[(E)-3-(pyridin-3-yl)acrylamido}hexanamido]-6-oxo-hexanoic Acid]
α4β1 integrin [1]; compared with 5
  reduced in vitro affinity for α4β1 integrin compared to the bromo analogue 5: nearly ten-fold
[2]; fast blood clearance mice (3 at 24 h, 2 at 48 h)
  major dose accumulated in liver, spleen and marrow: 25 % ID/g
[2]; fast blood clearance mice
  tumor uptake: less than 1.5 % ID/g
[2]; slow blood clearance mice (2 at 24 h, 1 at 48 h)
  still circulating in the blood: approximately 15%
[2]; slow blood clearance mice, 48 h
  liver, spleen and marrow uptakes: less than 8 % ID/g
[2]; slow blood clearance mice
  tumor uptake: greater than 6 % ID/g

## NC(=O)[C@H](Cc1ccc(O)c([125I])c1)C(=O)NC(=O)C1(NC(=O)[C@H](CCC(=O)O)NC(=O)[C@H](CCCCNC(=O)/C=C/c2cccnc2)NC(=O)c2ccc(Nc3nc4cc(Br)ccc4[nH]3)cc2)CCCCC1 [compound 8, [^125I]-(S)-6-[1-{(S)-3-Amino-2-(4-hydroxy-3-iodobenzyl)-3-oxopropanoyl-carbamoyl}cyclohexylamino]-5-[(S)-2-{4-(5-bromo-1H-benzo[d]imidazol-2-ylamino)benzamido]-6-[(E)-3-(pyridin-3-yl)-acrylamido}hexanamido]-6-oxohexanoic Acid]
α4β1 integrin [3]
  in vitro binding: < 4%
